Assay results from publication PMC6718330 (European journal of medicinal chemistry, 2019).
Entries after “also recorded” stand apart in the source; their conditions may differ.

B1: IFN-γ: Interferon gamma (100 ng/mL, Sigma) used to stimulate macrophages as comparison treatment (protein, UniProt P01579 24-161, looked up)
Interferon gamma: QDPYVKEAENLKKYFNAGHSDVADNGTLFLGILKNWKEESDRKIMQSQIVSFYFKLFKNFKDDQSIQKSVETIKEDMNVKFFNSNKKKRDDFEKLTNYSVTDLNVQRKAIHELIQVMAELSPAAKTGKRKRSQMLFRG

How the values were obtained:
cruzain and rhodesain = experiment: Primary screen of the MMV400 at 5 µM against cruzain and rhodesain; assay type: biochemical, Trypanosoma cruzi; Trypanosoma brucei; details: primary screen at 5 µM
How it was run: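 Fluorimetric screen of the library at 5 µM against recombinant cruzain and rhodesain (1 nM each). Substrate was 2.5 µM Z-FR-AMC in 0.1 M sodium acetate pH 5.5 with 0.01% Triton X-100 and 1 mM β-mercaptoethanol. Runs had no pre-incubation or 10 min enzyme–compound pre-incubation, two duplicates each. AMC release was read at 340/440 nm for 5 min at 12 s intervals; DMSO and E-64 served as controls.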

rhodesain = rhodesain (Trypanosoma brucei rhodesiense, UniProt Q95PM0); experiment: Rhodesain enzymatic assay; assay type: biochemical
cruzain [1] = molecular target: T1, cruzain (Trypanosoma cruzi, UniProt P25779); experiment: Aggregation assays against cruzain; assay type: biochemical; details: for Sensitivity of inhibition to pre-incubation with BSA: BSA 2 mg/mL in Triton X-100 0.001%; for Sensitivity of inhibition to detergent (Triton X-100): absence, 0.01% and 0.1% Triton X-100, 10 min pre-incubation with cruzain
T1 sequence (P25779 123-467): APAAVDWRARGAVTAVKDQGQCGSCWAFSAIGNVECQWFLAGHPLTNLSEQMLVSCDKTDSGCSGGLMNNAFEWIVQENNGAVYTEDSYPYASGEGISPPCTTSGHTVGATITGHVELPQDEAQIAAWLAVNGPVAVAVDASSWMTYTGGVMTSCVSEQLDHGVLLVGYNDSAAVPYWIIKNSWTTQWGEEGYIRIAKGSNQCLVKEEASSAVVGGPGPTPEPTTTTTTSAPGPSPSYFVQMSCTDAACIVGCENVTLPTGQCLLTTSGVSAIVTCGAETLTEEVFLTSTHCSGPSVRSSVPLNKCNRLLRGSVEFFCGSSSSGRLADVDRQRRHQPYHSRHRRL
How it was run: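 Recombinant cruzain (1 nM) was pre-incubated with the test compound for 10 min at room temperature, with no Triton X-100, 0.01% or 0.1% Triton X-100. Percent inhibition was compared across detergent levels. In a BSA variant, compound sat 5 min with BSA (2 mg/mL in 0.001% Triton), then 5 min with cruzain, before substrate was added, run alongside a BSA-free control. Fluorogenic Z-FR-AMC read-out was at 340/440 nm.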

T.cruzi (Y strain) = experiment: Trypomastigote release from T. cruzi-infected peritoneal macrophages; assay type: cell-based, Trypanosoma cruzi; details: 50 µM
cruzain [2] = molecular target: T1, cruzain; experiment: Cruzain enzymatic assay; assay type: biochemical; details: for Mechanism of inhibition against cruzain: Lineweaver-Burk plots
rat cathepsin B = rat cathepsin B (Rattus norvegicus, UniProt P00787); experiment: Cathepsin B inhibition assay; assay type: biochemical; details: read-out: Inhibition of cathepsin B (greatest observed)
Chain of rat cathepsin B (P00787 80-339): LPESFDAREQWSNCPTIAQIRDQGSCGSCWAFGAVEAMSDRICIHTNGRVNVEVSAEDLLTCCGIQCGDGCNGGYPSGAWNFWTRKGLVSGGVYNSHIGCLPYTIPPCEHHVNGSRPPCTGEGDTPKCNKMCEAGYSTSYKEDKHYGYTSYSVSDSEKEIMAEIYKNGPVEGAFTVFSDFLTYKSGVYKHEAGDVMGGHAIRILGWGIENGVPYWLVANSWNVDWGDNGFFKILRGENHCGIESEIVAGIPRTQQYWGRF
How it was run: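 Buffer: 100 mM sodium phosphate, 100 mM NaCl, 1 mM EDTA, 1 mM DTT, 0.01% CHAPS, 25°C. Test compound at 100 µM or 50 µM, with or without 5 min enzyme pre-incubation. Fluorescence at 380/440 nm for 15 min. Percent inhibition versus 2% DMSO; E64 1 µM positive control. Two independent experiments, each in triplicate.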

[3] = system: Peritoneal macrophages of C57BL/6 mice; experiment: LDH cytotoxicity assay in peritoneal macrophages; assay type: cell-based, mouse; details: 3.125 µM, 24 h
[4] = system: Nitric oxide levels in macrophage culture; experiment: Nitric oxide detection; assay type: cell-based, mouse; details: culture supernatant after 11 days; 12 at 3.125 µM, IFN-γ 100 ng/mL
How it was run: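 Peritoneal macrophages from thioglycolate-elicited female C57BL/6 mice (8–10 wk) were plated at 2 × 10^5/well, adhered 3 h, then rested overnight. They were infected 2 h with Y-strain T. cruzi trypomastigotes (5:1 parasite:cell), washed, then given test compound or IFN-γ at 37°C, 5% CO2. Day-11 supernatant plus Griess reagent, 10 min, A540 for nitrite. Three independent experiments in triplicate; mean ± SEM.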

Molecule | Over 50% cruzain and rhodesain inhibition? (cruzain and rhodesain) | Sensitivity of inhibition to pre-incubation with BSA (cruzain [1]) | further results
CCOc1ccc(/C=C/c2nc(=O)c3ccccc3o2)cc1 [Compound 1] | yes | – | –
Cn1c(=O)n(C)c2cc(CNCCNc3ccnc4cc(Cl)ccc34)ccc21 [Compound 2] | yes | not sensitive to detergent nor BSA incubation | Ki (rhodesain): 1400 nM; Mechanism of inhibition versus rhodesain (rhodesain; Lineweaver-Burk plots): mixed mechanism; also recorded: mixed-type inhibitor; Trypanocidal activity in initial screen (T.cruzi (Y strain)): trypanocidal activity
Cc1cc(Nc2ccc(C)c(Cl)c2)n2nc(C(F)(F)F)nc2n1 [Compound 3] | no | – | –
Cc1nc2ccccc2c(O)c1CC=C(Cl)Cl [Compound 4] | yes | – | –
c1ccc(-c2ccc(-c3nc4ccccc4[nH]3)cc2)cc1 [Compound 5] | yes | sensitive to pre-incubation with bovine serum albumin | Fluorescence in the assays (signal interference) (cruzain [1]): displayed fluorescence in the assays; Sensitivity of inhibition to detergent (Triton X-100) (cruzain [1]): highly sensitive to Triton
CCOc1cccc(C(=O)Nc2ccc(-c3nc4ccccc4[nH]3)cc2)c1 [Compound 6] | yes | sensitive to pre-incubation with bovine serum albumin | Hill slope of dose-response curve (cruzain [2]; cruzain dose-response curve): 3.9; Fluorescence in the assays (signal interference) (cruzain [1]): displayed fluorescence in the assays; Sensitivity of inhibition to detergent (Triton X-100) (cruzain [1]): highly sensitive to Triton
c1ccc(CNc2nc(Nc3ccccc3)nc3ccccc23)cc1 [Compound 7] | yes | not sensitive to detergent nor BSA incubation | Mechanism of inhibition against cruzain (cruzain [2]): competitive inhibition; Detergent sensitivity of inhibition at 50 µM (cruzain [1]; 50 µM compound): some detergent-sensitivity; inhibition at 100 µM (rat cathepsin B): 29%; Trypanocidal activity in initial screen (T.cruzi (Y strain)): trypanocidal activity
COCCNCC(O)Cn1c2ccc(Cl)cc2c2cc(Cl)ccc21 (stereo not shown) [Compound 8] | no | sensitive to pre-incubation with bovine serum albumin | Sensitivity of inhibition to detergent (Triton X-100) (cruzain [1]): highly sensitive to Triton
CCOC(=O)c1c(C)n(-c2ccccc2)c2ccc(OC(=O)c3cc(OC)c(OC)c(OC)c3)cc12 [Compound 9] | yes | – | –
CC(=O)c1ccc(NC(=O)CSc2nc(-c3ccccc3Cl)ns2)cc1 [Compound 10] | yes | – | –
Cc1ccc(C(=O)c2oc3ccc4c(C)cc(=O)oc4c3c2C)cc1 [Compound 11] | yes | – | –
Cl.Cl.Clc1cc(Br)ccc1-c1ccc(CNCC2CCNCC2)o1 [Compound 12, 1-[5-(4-Bromo-2-chlorophenyl)-2-furyl]-N-(4-piperidinylmethyl)methanamine dihydrochloride] | no | not sensitive to detergent nor BSA incubation | Mechanism of inhibition against cruzain (cruzain [2]): competitive inhibition; Trypanocidal activity in initial screen (T.cruzi (Y strain)): trypanocidal activity; Cytotoxicity against macrophages (LDH levels) [3]: low toxicity against murine macrophages; also recorded: did not exhibit cytotoxic activity; Nitric oxide production [4]: independent of NO release
COc1ccc2sc(N(Cc3cccnc3)C(=O)c3ccc(C#N)cc3)nc2c1 [Compound 13] | yes | – | –
FC(F)(F)c1cccc(CNC2CCN(CCc3ccccc3)CC2)c1 [Compound 14] | yes | – | –
COCCNC(=O)c1ccc(OC2CCN(Cc3ccc(F)c(F)c3)CC2)c(Cl)c1 [Compound 15] | yes | – | Trypanocidal activity in initial screen (T.cruzi (Y strain)): trypanocidal activity
B1 | – | – | Nitric oxide production [4]: increased
